In ChEMBL document CHEMBL4038317, “Discovery of a Benzamide Derivative That Protects Pancreatic β-Cells against Endoplasmic Reticulum Stress” (J Med Chem, 2017):
Active and inactive are the calls of the source. No cut-off for these calls is given here.

What was measured:
Rattus norvegicus = organism: Rattus norvegicus; assay: Inhibition of tunicamycin ER stress-induced IRE1alpha activation in rat INS-1 cells assessed as suppression of tunicamycin-induced increase in XBP1 mRNA levels up to 10 uM after 8 hrs by qRT-PCR analysis; format: cell-based
Outline: (§1)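 INS-1 cells, 4×10^5 per well, were exposed to tunicamycin 0.1 μg/mL with compound or DMSO for 8 h. qRT-PCR for ATF4, CHOP, Bip, GRP94, or spliced XBP1 using splicing-specific primers. Values were normalized to cyclophilin A by ΔΔCt and given as fold over untreated control. Triplicate wells, 3 independent experiments.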

Mus musculus = assay: Antidiabetic activity in STZ-induced diabetic C57BL/6 mouse model assessed as decrease in blood glucose level at 5 mg/kg, ip administrated qd with streptozotocin for 5 days followed by compound administration alone for 2 more weeks; format: functional, organism-based; conditions: TDE = time-dependent effect
[1] = target: T1, Cyclic AMP-dependent transcription factor ATF-6 alpha (Rattus norvegicus) (UniProt G3V909); assay: Inhibition of tunicamycin ER stress-induced ATF6 activation in rat INS-1 cells assessed as suppression of increase in Bip mRNA levels up to 10 uM after 8 hrs by qRT-PCR analysis; format: cell-based; outline: as §1
T1 sequence (whole entry): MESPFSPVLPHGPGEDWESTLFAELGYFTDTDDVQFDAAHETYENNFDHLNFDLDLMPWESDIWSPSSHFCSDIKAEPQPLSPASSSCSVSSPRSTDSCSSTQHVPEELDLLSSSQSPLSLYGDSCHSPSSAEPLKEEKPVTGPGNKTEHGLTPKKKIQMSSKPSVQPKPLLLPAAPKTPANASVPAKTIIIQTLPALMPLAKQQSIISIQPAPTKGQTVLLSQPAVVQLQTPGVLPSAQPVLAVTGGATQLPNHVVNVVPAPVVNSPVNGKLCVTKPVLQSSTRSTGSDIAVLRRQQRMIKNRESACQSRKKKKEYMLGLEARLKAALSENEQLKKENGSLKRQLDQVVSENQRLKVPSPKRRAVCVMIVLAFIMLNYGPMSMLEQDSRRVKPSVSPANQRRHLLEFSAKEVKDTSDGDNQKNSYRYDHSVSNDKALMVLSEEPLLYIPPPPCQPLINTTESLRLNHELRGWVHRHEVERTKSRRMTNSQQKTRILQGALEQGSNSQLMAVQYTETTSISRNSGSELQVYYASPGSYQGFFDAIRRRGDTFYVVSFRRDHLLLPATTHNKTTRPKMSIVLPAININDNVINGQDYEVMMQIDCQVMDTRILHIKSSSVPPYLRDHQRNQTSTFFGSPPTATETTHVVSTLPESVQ

[2] = target: T2, Eukaryotic translation initiation factor 2-alpha kinase 3 (Rattus norvegicus) (UniProt Q9Z1Z1); assay: Inhibition of tunicamycin ER stress-induced PERK activation in rat INS-1 cells assessed as suppression of tunicamycin-induced increase in ATF4 protein levels up to 10 uM after 8 hrs by Western blot analysis; format: cell-based
T2 sequence (whole entry): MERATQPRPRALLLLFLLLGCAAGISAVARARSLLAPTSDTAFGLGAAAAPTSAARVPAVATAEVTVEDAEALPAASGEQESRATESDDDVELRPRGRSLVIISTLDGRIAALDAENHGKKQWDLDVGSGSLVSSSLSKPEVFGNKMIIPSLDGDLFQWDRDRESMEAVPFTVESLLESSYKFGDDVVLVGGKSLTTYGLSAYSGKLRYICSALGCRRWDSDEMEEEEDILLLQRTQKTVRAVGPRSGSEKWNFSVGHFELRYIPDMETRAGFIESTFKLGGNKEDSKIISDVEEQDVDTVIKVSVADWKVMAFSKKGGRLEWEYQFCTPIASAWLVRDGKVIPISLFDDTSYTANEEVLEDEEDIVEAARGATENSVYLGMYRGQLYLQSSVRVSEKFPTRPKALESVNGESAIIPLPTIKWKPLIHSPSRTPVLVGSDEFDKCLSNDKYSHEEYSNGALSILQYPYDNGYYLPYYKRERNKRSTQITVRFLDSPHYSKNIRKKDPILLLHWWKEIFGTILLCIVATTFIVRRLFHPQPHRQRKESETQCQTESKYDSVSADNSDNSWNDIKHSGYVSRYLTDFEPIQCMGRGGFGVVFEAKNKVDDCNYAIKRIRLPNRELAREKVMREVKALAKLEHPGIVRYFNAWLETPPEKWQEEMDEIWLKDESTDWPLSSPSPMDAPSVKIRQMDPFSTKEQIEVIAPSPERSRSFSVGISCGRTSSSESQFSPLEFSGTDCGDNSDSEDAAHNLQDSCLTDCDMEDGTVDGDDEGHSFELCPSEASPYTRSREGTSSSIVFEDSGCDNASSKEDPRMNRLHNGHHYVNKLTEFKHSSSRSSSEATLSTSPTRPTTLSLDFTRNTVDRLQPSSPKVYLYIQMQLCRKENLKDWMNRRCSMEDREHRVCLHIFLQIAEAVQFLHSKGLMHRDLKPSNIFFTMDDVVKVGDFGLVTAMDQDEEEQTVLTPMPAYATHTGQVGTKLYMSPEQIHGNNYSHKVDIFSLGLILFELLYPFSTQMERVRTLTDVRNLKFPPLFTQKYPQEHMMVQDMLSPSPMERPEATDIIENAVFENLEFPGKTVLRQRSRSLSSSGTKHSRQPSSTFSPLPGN
Outline: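 INS-1 cells were exposed to tunicamycin 0.1 μg/mL with compound or DMSO for 8 h. Lysates were immunoblotted for ATF4 and CHOP (1:1000). Bands were quantified by densitometry and normalized to α-tubulin; 3 independent experiments.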

INS1 = assay: Effect on ATF4 mRNA level in rat INS-1 cells up to 10 uM after 8 hrs by qRT-PCR analysis; format: ADME, cell-based; conditions: ins1, 8 h; outline: as §1

Q: For `O=C(NCc1ccc(C(F)(F)F)cc1)c1cccc(CN2CCCCC2)c1`, which inhibition (Rattus norvegicus) is on record?
A: Active

Q: And the Activity (Mus musculus)?
A: Tde

Q: And the inhibition [1]?
A: Active

Q: And the inhibition [2]?
A: Active

Q: And the Activity (INS1)?
A: Non-Toxic
